Our source for the MIC50 and Ratio values is ChEMBL document CHEMBL5096213 (Bioorg Med Chem, 2022).

For orientation: MIC50 means an inhibitory concentration at the 50% level, which refers to growth in some studies and to a panel of isolates in others.

In brackets after ≈: the same amount, converted by molar mass. Some results are limits rather than exact numbers.

The first assay has as its system Mycobacterium tuberculosis variant bovis. The assay can be described thus: Antimycobacterial activity against Mycobacterium bovis BCG Pasteur ATCC35734 assessed as inhibition of bacterial growth incubated for 5 days by broth microdilution method. Type of assay: functional. The settings on record: BCG Pasteur ATCC35734, 120 h, time 5 day. The method in brief:
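M. bovis BCG Pasteur grown to mid-log (OD600 0.4–0.6), seeded at OD600 0.05 into 2-fold serial compound dilutions in complete Middlebrook 7H9, neutral pH. Incubation 5 days, 37 °C, shaking 90 rpm, humidified. […] At least two experiments, means reported.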
Turning to `Cc1cnc(C(=O)O)cn1`, the MIC50 is 3200 µM (≈ 442 µg/mL).
In the case of `O=C(O)c1cnc(Cl)cn1`, the MIC50 amounted to 1700 µM (≈ 270 µg/mL).
The same measure, in the same setting: the figure for `O=C(O)c1cnc2ccccc2n1` is 700 µM (≈ 122 µg/mL); for `NC(=S)c1cnccn1` it is 2700 µM (≈ 376 µg/mL).
Same read-out and setting: the figure for `O=C(O)c1cncnc1` is over 5000 µM.
On the same count and under the same terms, under `CC(=O)c1cnccn1` stands over 5000 µM.
Take `O=C(O)c1ccnnc1`: the MIC50 is over 4000 µM.
The same measure, in the same setting: under `O=C(O)c1cccnn1` stands over 5000 µM; under `CCCC(=O)Nc1cnc(C(=O)O)c(N)n1`, over 4000 µM; under `CCCNc1cnc(C(=O)O)cn1`, 1400 µM (≈ 254 µg/mL).
The same measure, in the same setting: the figure for `O=C(O)c1cnc(O)cn1` is over 3000 µM.
Still for that read-out and setting: under `O=C(O)c1nccnc1N1CCSCC1` stands over 5000 µM.
On to `CC(C)(C)Nc1nccnc1C(=O)O`, for which the MIC50 was found to be 400 µM (≈ 78.1 µg/mL).
On the same count and under the same terms, the figure for `O=C(O)c1nccnc1Br` is over 4000 µM.
Same read-out and setting: the figure for `CCCNc1nccnc1C(=O)O` is 200 µM (≈ 36.2 µg/mL); for `CC(C)CNc1cnc(C(=O)[O-])cn1.[Na+]` it is 400 µM.
With `CC(C)Nc1nccnc1C(=O)O`, the MIC50 came out at 20 µM (≈ 3.62 µg/mL).
Still for that read-out and setting: under `O=C(O)c1nccnc1Nc1ccccc1` stands 400 µM (≈ 86.1 µg/mL).
As to `CC(=O)Nc1cnc(C(=O)O)c(N)n1`, the MIC50 was over 4000 µM.
On the same count and under the same terms, the figure for `Cc1nccnc1C(=O)O` is 3500 µM (≈ 483 µg/mL); for `CCCCNc1nccnc1C(=O)O` it is 600 µM (≈ 117 µg/mL); for `CC(C)CN(C)c1cnc(C(=O)O)c(N)n1` it is 700 µM (≈ 157 µg/mL).
Regarding `CCN(CC)c1nccnc1C(=O)O`, the MIC50 was determined as 3600 µM (≈ 703 µg/mL).
Same read-out and setting: under `COc1nccnc1C(=O)O` stands 2700 µM (≈ 416 µg/mL); under `CCC(=O)Nc1cnc(C(=O)O)cn1`, 3500 µM (≈ 683 µg/mL); under `CNc1nccnc1C(=O)O`, 700 µM (≈ 107 µg/mL).
Same read-out and setting: the figure for `O=C(O)c1cnc(NC2CCC2)cn1` is over 2500 µM.
On the same count and under the same terms, the figure for `CCCCN(C)c1nccnc1C(=O)O` is 2300 µM (≈ 481 µg/mL).
As for `O=C(O)c1nccnc1-c1ccccc1`, the MIC50 is 1500 µM (≈ 300 µg/mL).
Same read-out and setting: under `NS(=O)(=O)c1cnccn1` stands over 4000 µM; under `CCCCN(C)c1cnc(C(=O)O)c(N)n1`, 200 µM (≈ 44.9 µg/mL).
The same measure, in the same setting: the figure for `CC(C)CNc1cncc(C(=O)[O-])n1.[Na+]` is over 2500 µM; for `Cc1cccc(-c2nccnc2C(=O)O)c1` it is 800 µM (≈ 171 µg/mL).
The same measure, in the same setting: the figure for `O=C(O)c1nccnc1N1CCCCC1` is over 2500 µM.
In the case of `Cc1ccccc1-c1nccnc1C(=O)O`, the MIC50 is over 5000 µM.
With `CCNc1nccnc1C(=O)[O-].[Na+]`, the MIC50 was 400 µM.
Still for that read-out and setting: the figure for `CCC(=O)Nc1cncc(C(=O)O)n1` is 200 µM (≈ 39 µg/mL); for `O=C(O)c1nccnc1NCc1ccccc1` it is 200 µM (≈ 45.8 µg/mL); for `CC(C)C(=O)Nc1cnc(C(=O)O)c(N)n1` it is over 4000 µM.
Same read-out and setting: under `O=C(O)c1nccnc1Cl` stands 1800 µM (≈ 285 µg/mL); under `O=C(O)c1ncccn1`, over 4000 µM; under `CC(C)Nc1cnc(C(=O)O)c(N)n1`, 1200 µM (≈ 235 µg/mL).
Still for that read-out and setting: the figure for `O=C(O)c1cncc(-c2ccccc2)n1` is 1700 µM (≈ 340 µg/mL).
In the case of `c1cnc(-c2nnn[nH]2)cn1`, the MIC50 is over 4000 µM.
Still for that read-out and setting: the figure for `CCNc1cnc(C(=O)[O-])cn1.[Na+]` is 1800 µM.
On the same count and under the same terms, the figure for `CC(C)CN(C)c1nccnc1C(=O)O` is 3500 µM (≈ 732 µg/mL); for `Nc1cnc(C(=O)O)cn1` it is 800 µM (≈ 111 µg/mL); for `CN(Cc1ccccc1)c1nccnc1C(=O)O` it is 700 µM (≈ 170 µg/mL).
Still for that read-out and setting: under `COc1cnc(C(=O)O)cn1` stands 3500 µM (≈ 539 µg/mL); under `O=C(O)c1cnc(Br)cn1`, 2500 µM (≈ 507 µg/mL).
Take `O=C(O)c1nccnc1N1CCC2(CC1)CC2`: the MIC50 is over 2500 µM.
On the same count and under the same terms, under `O=C(O)c1nccnc1N1CCOCC1` stands over 5000 µM.
Same read-out and setting: under `O=C(O)c1cncc(O)n1` stands over 2400 µM; under `O=C(O)c1cncc(Br)n1`, 3000 µM (≈ 609 µg/mL); under `Nc1cncc(C(=O)O)n1`, 2600 µM (≈ 362 µg/mL).
For the compound `O=C(O)c1nccnc1NC1CCCC1`, the MIC50 was 400 µM (≈ 82.9 µg/mL).
Take `O=C(O)c1ccncn1`: the MIC50 was found to be 2000 µM (≈ 248 µg/mL).
`CC(C)CNc1nccnc1C(=O)[O-].[Na+]`: the MIC50 is 200 µM.
The same measure, in the same setting: the figure for `O=C(O)c1cncc(Cl)n1` is 1000 µM (≈ 159 µg/mL); for `CCNc1cncc(C(=O)[O-])n1.[Na+]` it is over 2500 µM; for `CCC(=O)Nc1nccnc1C(=O)O` it is 1500 µM (≈ 293 µg/mL).
Still for that read-out and setting: the figure for `O=C(O)c1nccnc1NC1CCC1` is 400 µM (≈ 77.3 µg/mL); for `O=C(O)c1cncc(NC2CCC2)n1` it is over 2500 µM; for `CC(=O)NS(=O)(=O)c1cnccn1` it is over 4000 µM.
Same read-out and setting: the figure for `Nc1nccnc1C(=O)O` is 800 µM (≈ 111 µg/mL).
As to `Cc1ccc(-c2nccnc2C(=O)O)cc1`, the MIC50 was 1000 µM (≈ 214 µg/mL).
The same measure, in the same setting: under `O=C(O)c1cnc(-c2ccccc2)cn1` stands over 4000 µM.
Turning to `O=C(O)c1nccnc1O`, the MIC50 is over 4000 µM.
Take `COc1cncc(C(=O)O)n1`: the MIC50 came out at 2000 µM (≈ 308 µg/mL).
The same measure, in the same setting: under `Cc1cncc(C(=O)O)n1` stands 2400 µM (≈ 332 µg/mL); under `O=C(O)c1nccnc1N1CCCC1`, 4700 µM (≈ 908 µg/mL).
Still for that read-out and setting: under `O=C(O)c1ccccn1` [2-PICOLINIC ACID] stands 700 µM (≈ 86.2 µg/mL); under `O=C(O)c1ccccc1` [BENZOIC ACID], 2200 µM (≈ 269 µg/mL); under `O=C(O)c1ccncc1` [ISONICOTINIC ACID], 2700 µM (≈ 332 µg/mL).
The same measure, in the same setting: under `O=C(O)c1cccnc1` [NIACIN] stands 900 µM (≈ 111 µg/mL); under `O=C(O)c1cnccn1` [PYRAZINOIC ACID], 1000 µM (≈ 124 µg/mL).

The next assay has the same test system. The assay can be described thus: Potency index, ratio of pyrazinoic-acid MIC50 to test compound MIC50 for antimycobacterial activity against Mycobacterium bovis BCG Pasteur ATCC35734 assessed as inhibition of bacterial growth incubated for 5 days by broth microdilution method. Format: functional. The settings on record: time 5 day.
For the compound `CC(C)CNc1cnc(C(=O)[O-])cn1.[Na+]`, the Ratio was 2.5.
The same measure, in the same setting: under `CC(C)CNc1cncc(C(=O)[O-])n1.[Na+]` stands 2.5.
The same measure, in the same setting: under `CCNc1nccnc1C(=O)[O-].[Na+]` stands 2.5.
Same read-out and setting: under `CCC(=O)Nc1cncc(C(=O)O)n1` stands 5; under `CCNc1cnc(C(=O)[O-])cn1.[Na+]`, 2.5; under `CC(C)CNc1nccnc1C(=O)[O-].[Na+]`, 2.5.
For `CCNc1cncc(C(=O)[O-])n1.[Na+]`, the Ratio is 2.5.
